In brackets after ≈: the same amount, converted by molar mass.
tested on: not listed separately; test: Inhibition of bovine thymus p56LCK; parameters: species or system Bos taurus
Summary of the method: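 Partially purified p56lck from bovine thymus (through butyl-agarose step). Compounds were dissolved in DMSO, with 8% DMSO present in all assays. Emodin served as reference compound.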

Molecule OC[C@H]1O[C@@H](Oc2ccc(/C=C\c3cc(O)cc(O)c3)cc2)[C@H](O)[C@@H](O)[C@@H]1O has an IC50 greater than 8 ×10² ug/ml.

Compared with Oc1ccc(/C=C\c2cc(O)cc(O)c2)cc1 [CIS-RESVERATROL], Oc1ccc(/C=C/c2cc(O)cc(O)c2)cc1 [RESVERATROL] is higher in IC50: 5 ×10¹ ug/ml for the first, 6 ×10¹ ug/ml for the second.

Molecule Cc1cc(O)c2c(c1)C(=O)c1cc(O)cc(O)c1C2=O [EMODIN] has an IC50 of 10 µg/mL (≈ 37 µM).

OC[C@H]1O[C@@H](Oc2ccc(/C=C/c3cc(O)cc(O)c3)cc2)[C@H](O)[C@@H](O)[C@@H]1O [GOB C] and OC[C@H]1O[C@@H](Oc2cc(O)cc(/C=C/c3ccc(O)cc3)c2)[C@H](O)[C@@H](O)[C@@H]1O [PICEID] are the same in IC50: 2 ×10² ug/ml for the first, 2 ×10² ug/ml for the second.

Work on OC[C@H]1O[C@@H](Oc2cc(O)cc(/C=C\c3ccc(O)cc3)c2)[C@H](O)[C@@H](O)[C@@H]1O [Z-PICEID] yielded an IC50 of 5 ×10² ug/ml.

target: Protein kinase C (PKC); test: Inhibition of rat brain PKC
Summary of the method: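 Rat brain PKC, partially purified and mainly alpha/beta isoforms, acting on lysine-rich histone (30 μg). Partial activation by phosphatidylserine 8 μg/ml plus TPA 3 nM, no calcium, EGTA present, 20 mM Tris-Cl pH 7.4. Run 10 min at 30°, duplicates. Samples spotted on P81 paper, Cerenkov counted, no-enzyme blanks subtracted. IC50 from logarithmic interpolation over ten-fold dilutions, 0.16–160 μg/ml.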

Going from OC[C@H]1O[C@@H](Oc2ccc(/C=C\c3cc(O)cc(O)c3)cc2)[C@H](O)[C@@H](O)[C@@H]1O to OC[C@H]1O[C@@H](Oc2ccc(/C=C/c3cc(O)cc(O)c3)cc2)[C@H](O)[C@@H](O)[C@@H]1O [GOB C], the IC50 falls from 6 µg/mL (≈ 15.4 µM) to 3 µg/mL (≈ 7.68 µM) (2-fold).

Molecule CN1CCN(CCCN2c3ccccc3Sc3ccc(C(F)(F)F)cc32)CC1 [TRIFLUOPERAZINE] has an IC50 of 30 µg/mL (≈ 73.6 µM).

First: Oc1ccc(/C=C\c2cc(O)cc(O)c2)cc1 [CIS-RESVERATROL]
Second: Oc1ccc(/C=C/c2cc(O)cc(O)c2)cc1 [RESVERATROL]
The IC50 of the first is lower: 3 ×10¹ ug/ml for the first, 4 ×10¹ ug/ml for the second.

OC[C@H]1O[C@@H](Oc2cc(O)cc(/C=C/c3ccc(O)cc3)c2)[C@H](O)[C@@H](O)[C@@H]1O [PICEID] and OC[C@H]1O[C@@H](Oc2cc(O)cc(/C=C\c3ccc(O)cc3)c2)[C@H](O)[C@@H](O)[C@@H]1O [Z-PICEID] are the same in IC50: 2 ×10² ug/ml for the first, 2 ×10² ug/ml for the second.
